Assay results from ChEMBL document CHEMBL4196032, “Conformational mimetics of the α-methyl chalcone TUB091 binding tubulin: Design, synthesis and antiproliferative activity” (Eur J Med Chem, 2018).
Activity calls are given as the source filed them. No cut-off for these calls is given here.

Experiments:
[1] = test system: HeLa; experiment: Antiproliferative activity against human HeLa cells; type: functional, cell-based
Method in brief: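 Cervical carcinoma cells plated at 10,000 cells/well in 48-well plates. Varied concentrations added after 24 h, then 3 days of incubation. Cells trypsinized and Coulter-counted. IC50 is the concentration giving 50% reduction of proliferation.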

[2] = species on record: Bos taurus; experiment: Inhibition of calf brain tubulin polymerization at 30 uM measured for 6000 secs by spectrophotometric method
Method in brief: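 Calf brain tubulin, gel-filtered into GAB buffer (10 mM sodium phosphate, 1 mM EGTA, 25% glycerol, 0.1 mM GTP, pH 7.0) at 25 µM, degassed; compound at 30 µM. Assembly at 37 °C followed by absorbance at 350 nm up to 6000 s; DMSO and podophyllotoxin controls; normalized absorbance.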

[3] = test system: HMEC-1; experiment: Antiproliferative activity against human HMEC1 cells; type: cell-based
Method in brief: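 HMEC-1 microvascular endothelial cells plated at 20,000 cells/well in 48-well plates. 5-fold dilutions added after 24 h, then 4 days of growth. Cells trypsinized and counted by Coulter counter. IC50 is the concentration halving proliferation.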

[4] = test system: L1210; experiment: Antiproliferative activity against mouse L1210 cells after 96 hrs by coulter counting method; type: functional, cell-based; details: L1210, 96 h
Method in brief: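 Suspension cells (CEM, L1210) seeded at 60,000 cells/well together with graded compound concentrations; grown 96 h, then counted by Coulter counter. IC50 = concentration reducing cell proliferation by 50%.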

[5] = test system: CCRF-CEM; experiment: Antiproliferative activity against human CEM cells; type: functional, cell-based
Method in brief: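 Suspension cells seeded at 60,000 cells/well in 96-well plates together with a range of compound concentrations. Grown 96 h, then counted by Coulter counter. IC50 taken as the concentration reducing proliferation by 50%.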

[6] = test system: CCRF-CEM; experiment: Antiproliferative activity against human CEM cells after 96 hrs by coulter counting method; type: functional, cell-based
Method in brief: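 Suspension cells (CEM, L1210) seeded at 60,000 cells/well together with graded compound concentrations; grown 96 h, then counted by Coulter counter.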

[7] = test system: HMEC-1; experiment: Antiproliferative activity against human HMEC1 cells after 4 days by coulter counting method; type: cell-based; details: HMEC-1, 96 h
Method in brief: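 HMEC-1 seeded at 20,000 cells/well; 5-fold compound dilutions added after 24 h; 4 days proliferation, trypsinized, Coulter counted.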

[8] = test system: HeLa; experiment: Cell cycle arrest in human HeLa cells assessed as accumulation at G2/M phase at 0.1 uM after 24 hrs by propidium iodide staining based flow cytometry; type: functional
Method in brief: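 HeLa in DMEM + 10% FBS, 125,000 cells/well; compound added after 24 h for 24 h. DNA stained with propidium iodide kit, analysed by flow cytometry within 3 h; debris/clumps gated out; sub-G1, G1, S, G2/M percentages from region markers.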

[9] = species on record: Bos taurus; experiment: Inhibition of R-PT binding to calf brain tubulin after 30 mins by fluorescence assay
Method in brief: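 Competition assay: 0.2 µM R-PT premixed with 0.2 µM calf brain tubulin in GAB buffer, ligand at 0–70 µM; 30 min at 25 °C, fluorescence read at 456 nm (ex 374 nm). Binding constants derived from competition data; racemates tested.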

[10] = test system: HeLa; experiment: Antiproliferative activity against human HeLa cells after 3 days by coulter counting method; type: functional, cell-based; details: 72 h
Method in brief: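 HeLa seeded at 10,000 cells/well; various compound concentrations added 24 h later; after 3 days incubation cells trypsinized and counted by Coulter counter.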

[11] = molecular target: Tubulin (Homo sapiens) (UniProt P68371+Q9H4B7+P0DPH7+P68366+Q13509+Q71U36+P04350+Q3ZCM7+P07437+P68363+Q9BQE3+Q6PEY2+Q13885+Q9BVA1+Q9BUF5); experiment: Inhibition of tubulin polymerization in human HeLa cells assessed as reduction in mitotic spindle formation by measuring aberrant multipolar spindle formation at 0.1 to 0.3 uM after 24 hrs by Hoechst 33342 staining based immunofluorescence microscopic method; type: cell-based
Method in brief: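 HeLa seeded overnight on poly-L-lysine-coated slides, treated 24 h with compound or 0.1% DMSO. Fixed, permeabilized, stained with anti-β-tubulin (2 µg/ml) then Alexa Fluor 555 anti-mouse (4 µg/ml); nuclei with Hoechst 33342 (2 µg/ml); spindles imaged by fluorescence microscopy.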

SMILES | IC50 [1] | inhibition [2] | IC50 [3] | IC50 [4] | IC50 [5] | IC50 [6] | IC50 [7] | Activity [8] | Kb [9] | IC50 [10] | inhibition [11]
COc1ccc(/C=C(\C)C(=O)c2cc(OC)c3c(c2)OCO3)cc1N | 3.9 nM | Active | 2.3 nM | 1 nM | 1 nM | – | – | – | – | – | –
COc1cc([C@@H]2c3cc4c(cc3[C@H](O)[C@H]3COC(=O)[C@H]23)OCO4)cc(OC)c1OC | – | Active | – | – | – | – | – | – | – | – | –
COc1ccc2c(c1N)CCC(C(=O)c1ccc(OC)c(OC)c1OC)C2 (racemic) | – | Active | – | 27 nM | – | 22 nM | 0.047 µM | Active | 2.4 ×10⁶ /M | 30 nM | Active
COc1ccc(C(=O)C2CCc3c(ccc(OC)c3[N+](=O)[O-])C2)c(OC)c1OC (racemic) | – | Active | – | 4200 nM | – | 860 nM | 5.3 µM | – | – | 810 nM | –
COc1ccc2c(c1)CCC(C(=O)c1ccc(OC)c3c1OCO3)C2 (racemic) | – | – | – | 160000 nM | – | 39000 nM | 38 µM | – | – | 88000 nM | –
COc1ccc(C(=O)C2CCc3c(ccc(OC)c3N)C2)cc1OC (racemic) | – | – | – | 52000 nM | – | 6300 nM | 122 µM | – | – | 23000 nM | –
COc1ccc2c(c1)CCC(C(=O)c1ccc(OC)c(OC)c1)C2 (racemic) | – | inactive | – | > 250000 nM | – | 221000 nM | > 250 µM | – | – | > 250000 nM | –
COc1ccc2c(c1)CCC(C(=O)c1ccc(OC)c(OC)c1O)C2 (racemic) | – | – | – | 75000 nM | – | 38000 nM | ≥ 250 µM | – | – | 40000 nM | –
COc1cc2c(cc1N)CC(C(=O)c1ccc(OC)c(OC)c1OC)CC2 (racemic) | – | – | – | 860 nM | – | 480 nM | 1.3 µM | – | – | 740 nM | –
COc1cc2c(cc1[N+](=O)[O-])CC(C(=O)c1ccc(OC)c(OC)c1OC)CC2 (racemic) | – | – | – | > 250000 nM | – | > 250000 nM | 199 µM | – | – | > 250000 nM | –
COc1ccc2c(c1)CCC(C(=O)c1ccc(OC)c(OC)c1OC)C2 (racemic) | – | Active | – | 240 nM | – | 170 nM | 1.2 µM | – | – | 400 nM | –
COc1ccc(/C=C\c2cc(OC)c(OC)c(OC)c2)cc1OP(=O)(O)O [FOSBRETABULIN DISODIUM] | – | – | – | 2.1 nM | – | 11 nM | 0.0029 µM | – | – | 13 nM | –
